# The full list was thinned out, with hits kept by preference.
# L major viab – Leishmania major promastigote growth inhibition, primary screen. Leishmania major promastigotes, resazurin fluorescence viability. inhibition, % at 10 µM. 200,000 compounds, 9% hits. AID 1063, 2008; in the data active = inhibition above about 50%;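 also: promastigotes grown with compound for 44 hours at 28 °C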
# S1P3 antagonist – S1P3 receptor antagonists, primary screen, cell-based; CHO S1P3 NFAT-BLA reporter, FRET fluorescence, antagonist mode; inhibition, % at 4.98 µM; 170,000 compounds, 0.27% hits; AID 485, 2006;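 active = inhibition above the plate cutoff, the mean inhibition of test wells on that plate plus 3 SD, cut at about 28% in these data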;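 also: cells challenged with S1P at its EC80 of 0.8 µM; blue over green emission ratio from cleaved BLA substrate after 4 h stimulation; 0% = S1P-stimulated wells and 100% = unstimulated DMSO-only wells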
# Target sequence (Q99500 whole entry, looked up): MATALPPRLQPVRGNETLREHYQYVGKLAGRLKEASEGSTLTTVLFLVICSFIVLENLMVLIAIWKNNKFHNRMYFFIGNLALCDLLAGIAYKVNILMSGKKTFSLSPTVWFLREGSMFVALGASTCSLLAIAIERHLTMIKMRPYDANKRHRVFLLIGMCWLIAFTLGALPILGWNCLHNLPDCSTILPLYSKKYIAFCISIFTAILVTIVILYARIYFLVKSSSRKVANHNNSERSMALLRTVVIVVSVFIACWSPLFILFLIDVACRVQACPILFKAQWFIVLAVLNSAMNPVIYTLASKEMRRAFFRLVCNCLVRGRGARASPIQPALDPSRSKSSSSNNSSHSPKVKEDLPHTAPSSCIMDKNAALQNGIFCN
# S1P4 antag – S1P4 receptor antagonists, primary screen, cell-based | Sphingosine 1-phosphate receptor 4 (Homo sapiens), O95977 | S1P4-expressing cells, antagonist mode, reporter read-out | inhibition, % at 4.98 µM | 220,000 compounds, 0.26% hits | AID 1510, 2009; in the data active = inhibition above about 29%;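 also: 0% = wells stimulated with agonist and 100% = vehicle wells without agonist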
# MDM2 E3 inh – MDM2-luciferase reporter signal enhancers, primary screen, MDM2 E3 ligase inhibitor project, cell-based, luminescence, 1536-well; E3 ubiquitin-protein ligase Mdm2 (Homo sapiens), Q00987; signal enhancement, % at 5 µM; 210,000 compounds, 0.11% hits; cell-based MDM2 ubiquitination luciferase reporter, 2 h; 0 = plate control, 100 = twice control, blank-subtracted; AID 1230, 2008;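 active = signal enhancement of 30% or more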;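 also: luminescence tracks abundance of the self-degrading MDM2-luciferase fusion protein; higher signal means inhibition of MDM2 E3 ligase activity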
#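 test system = mammalian cells stably expressing self-ubiquitinating, self-degrading MDM2 E3–luciferase fusion | quantity = 2000 cells/well | incubation = cell settling 4 h, compound treatment 2 h, both 37 °C | signal = luminescence with SteadyLite reagent, 15 min at room temperature | evaluation = % enhancement relative to plate controls after blank subtraction | benchmarks = plate controls and plate blanks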
# S1P4 ag – S1P4 receptor agonists, primary screen, cell-based; Sphingosine 1-phosphate receptor 4 (Homo sapiens), O95977; S1P4-expressing cell line, agonist reporter assay; activation, % at 4.98 µM; 220,000 compounds, 0.35% hits; AID 1509, 2009; in the data active = activation above about 11%;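 also: 0% = DMSO vehicle and 100% = reference agonist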
# * hit, by the source's call; x = no result shown.
SMILES,L major viab,S1P3 antagonist,S1P4 antag,MDM2 E3 inh,S1P4 ag
CCOC(=O)N1CCN(CC(=O)Nc2ccc([N+](=O)[O-])cc2C(=O)Nc2ccccc2F)CC1,75.2*,-9.7,-7.7,-14.5,-0.3
Cc1ccc(NC(=O)CCC(=O)N/N=C/c2ccc([N+](=O)[O-])o2)cc1C,x,6.5,-2.7,-1.6,1.0
COc1ccccc1NC(=O)C1=C(C)Nc2nnnn2C1c1cc(Br)ccc1OC (stereo not given),96.7*,34.5,2.9,1.0,-1.2
CC(C)(C)C1CCC(OC(=O)CN2CCCCC2)CC1 (stereo not given),x,5.3,15.0,-11.2,-0.3
CN(CC(O)Cn1cnc2c1c(=O)n(C)c(=O)n2C)c1ccccc1 (stereo not given),-5.0,0.2,-15.9,-1.5,2.0
O=C(OCC(=O)c1ccc[nH]1)c1ccccc1,4.2,-4.9,-1.5,-6.8,2.1
CNC(=O)COC(=O)/C=C/c1cccc(F)c1,-4.8,-3.6,-4.6,1.0,1.3
Cc1ccccc1OCCOc1ccccc1C=C(C#N)C#N,78.2*,19.6,-13.5,-15.1,0.8
O=C(OCc1ccccc1)C1CCCN1C(=O)c1ccccc1[N+](=O)[O-] (stereo not given),-7.5,x,2.2,-24.7,-0.4
CC(=O)c1c(C)[nH]c(C(=O)OCC(=O)Nc2sc3c(c2C#N)CCC(C)C3)c1C (stereo not given),x,4.2,-22.9,x,0.7
CC(C)OP(=O)(OC(C)C)C(Nc1ccccc1)c1cccc2c1OCO2 (stereo not given),-1.0,2.5,-10.5,-11.2,-0.4
CCCN1CCC(N2CCCC(C(=O)O)C2)CC1 (stereo not given),1.9,-9.2,0.1,-14.9,-2.4
CC(NCCC(c1ccccc1)c1ccccc1)c1ccccc1 (stereo not given),80.9*,6.6,8.7,x,-0.6
CCCCCn1c(CN2CCN(c3cc(Cl)ccc3C)CC2)nc2c1c(=O)[nH]c(=O)n2C,35.1,5.2,-20.7,-13.5,1.1
CCC(CC)C(=O)Nc1cccc(-c2nc3ccccc3o2)c1,1.5,61.0*,-17.5,-13.2,-1.0
O=C(CN(C(=O)CSc1nc2ccccc2o1)c1ccccc1F)NC1CCCCC1,65.4*,0.8,5.4,-9.7,-2.0
Cc1ccc(C2CC(=O)Nc3c2ccc2ccccc32)cc1[N+](=O)[O-] (stereo not given),95.5*,-2.1,-15.2,5.4,-1.0
Cc1ccc(NC(=O)c2ccccc2NS(=O)(=O)c2ccc(Cl)s2)cc1,52.7*,-3.2,-15.8,-15.9,0.6
CN(C)/C=C/C(=O)C(F)(F)F,-4.4,-8.6,1.9,-9.7,2.4
Cc1ccc(NC(=O)Cn2c(=S)[nH]c3ccccc32)cc1,-5.7,-6.1,0.7,-5.7,-1.1
CCCC(=O)Nc1ccc(C(=O)N/N=C/c2ccc([N+](=O)[O-])o2)cc1,98.8*,-3.7,-7.4,-8.4,-2.9
COc1cc2[nH]c(=O)n(CCCCCC(=O)N3CC=C(c4ccccc4)CC3)c(=O)c2cc1OC,13.1,x,1.1,-4.1,1.3
O=C1CC(N2C(=O)/C(=C/C=C/c3ccccc3)SC2=S)C(=O)N1c1ccccc1 (stereo not given),56.2*,-4.0,-10.9,-5.9,-0.1
COc1ccccc1N/C(=N/c1nc(C)cc(C)n1)NC(C)=O,60.8*,16.1,-10.4,-5.7,2.3
O=C(CCC1CCCN(Cc2ccc3c(c2)OCCO3)C1)NCc1ccccc1F (stereo not given),x,2.3,-7.7,-26.1,1.3
CC(C)CN1CCN(Cc2ccc(Oc3ncccn3)cc2)CC1CCO (stereo not given),x,16.2,-3.9,-7.7,-1.6
Cc1cc(C)c(OCCN(C)C)c(Cl)c1,1.4,10.3,-14.3,-17.5,-0.1
O=C(CSc1ccc(Cl)cc1)Nc1ccccc1N1CCN(C(=O)c2ccccc2)CC1,71.7*,x,-4.8,13.7,0.6
Cn1cnc([N+](=O)[O-])c1Oc1cccc2ccccc12,73.2*,18.3,-21.5,11.6,-0.6
COc1ccc(O)c(/C=N/NC(=S)Nc2cccc(S(=O)(=O)N(C)C)c2)c1,99.4*,-2.6,-7.0,-3.3,0.4

# Bioassay records from PubChem BioAssay.
